Assay results: ChEMBL document CHEMBL1151735, “Further studies with the 2-amino-1,3-thiazol-4(5H)-one class of 11beta-hydroxysteroid dehydrogenase type 1 inhibitors: reducing pregnane X receptor activity and exploring activity in a monkey pharmacodynamic model” (J Med Chem, 2008)

Columns and labels:
Format in all cases: cell-based
[1] = molecular target: 11-beta-hydroxysteroid dehydrogenase 1 (Homo sapiens, UniProt P28845); experiment: Inhibition of human 11beta-HSD1 expressed in CHO cells assessed as conversion of cortisone to cortisol by ELISA
11-beta-hydroxysteroid dehydrogenase 1, sequence (P28845 whole entry): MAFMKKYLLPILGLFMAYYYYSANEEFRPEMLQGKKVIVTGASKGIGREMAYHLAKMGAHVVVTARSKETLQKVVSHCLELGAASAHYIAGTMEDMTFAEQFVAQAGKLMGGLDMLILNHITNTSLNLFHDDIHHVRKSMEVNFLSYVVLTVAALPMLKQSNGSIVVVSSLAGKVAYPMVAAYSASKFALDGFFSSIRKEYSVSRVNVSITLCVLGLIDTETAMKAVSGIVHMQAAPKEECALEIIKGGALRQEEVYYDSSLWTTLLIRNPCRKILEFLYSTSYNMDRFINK

[2] = molecular target: T1, PXR (nuclear receptor subfamily 1 group I member 2) (Homo sapiens, UniProt O75469); experiment: Transactivation of human PXR transfected in HEK cells at 2 uM by luciferase reporter gene assay relative to 12.5 uM rifampin; conditions: HEK293 cells transfected with human PXR, read-out: Activity
T1 sequence (O75469 whole entry): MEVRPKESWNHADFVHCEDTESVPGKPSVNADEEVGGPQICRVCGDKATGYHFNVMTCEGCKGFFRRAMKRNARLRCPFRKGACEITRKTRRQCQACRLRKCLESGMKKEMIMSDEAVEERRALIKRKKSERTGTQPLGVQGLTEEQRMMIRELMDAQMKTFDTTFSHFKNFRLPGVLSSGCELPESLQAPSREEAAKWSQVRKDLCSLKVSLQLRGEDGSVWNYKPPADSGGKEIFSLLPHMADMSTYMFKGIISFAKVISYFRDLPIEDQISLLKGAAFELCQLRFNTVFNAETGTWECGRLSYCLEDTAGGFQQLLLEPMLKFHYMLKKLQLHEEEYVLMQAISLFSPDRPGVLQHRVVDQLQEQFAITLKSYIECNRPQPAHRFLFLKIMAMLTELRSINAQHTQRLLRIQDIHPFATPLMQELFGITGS
Procedure, shortened: (§1)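 HEK cells transfected with human PXR fused to a firefly luciferase reporter. Luciferase activity is expressed as percent of the 12.5 µM rifampin response. Run in triplicate; SEM reported.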

[3] = molecular target: T2, Nuclear receptor subfamily 1 group I member 2 (Homo sapiens, UniProt O75469); experiment: Transactivation of human PXR transfected in HEK cells at 20 uM by luciferase reporter gene assay relative to 12.5 uM rifampin; conditions: hek293, 20 µM; procedure, shortened: as §1
T2 sequence (O75469 whole entry): T1 sequence (O75469 whole entry)

IC50 [1]	activity at 2 µM [2]	Activity [3]	Compound
14 nM			O=C(Nc1cccc(C(=O)N2CCC[C@@H]3CCCC[C@H]32)c1)c1ccccc1
	0.8%	9.3%	C[C@H](NC1=NC(=O)C(C)(c2ccc(C(N)=O)cc2)S1)c1ccc(F)cc1 (stereo not given in full)
	2.3%	25%	C[C@H](NC1=NC(=O)C(C)(c2ccc(CO)cc2)S1)c1ccc(F)cc1 (stereo not given in full)
